Screen size: about 290,000 compounds; about 1,300 (0.45%) were called active.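 How the source made its calls: active means inhibition above the mean plus 3 SD of all compounds in the same screening run (cut at about 4.5% in these data); inactive means the rest.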 Shown is part of a subset that was picked to be rich in actives.

This assay deals with metallo-beta-lactamase IMP-1 (Pseudomonas aeruginosa). In words: IMP-1 metallo-beta-lactamase inhibitors, primary screen, biochemical, epi-absorbance readout, Pseudomonas aeruginosa enzyme (AID 1556).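 Further: 0% = IMP-1 with DMSO and 100% = DMSO wells lacking enzyme.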 To be noted: purified IMP-1, nitrocefin hydrolysis, epi-absorbance fluorescence; at 5.6 µM; hits give high values. In short, it runs like this: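 System: purified IMP-1; amount: IMP-1 0.2 nM before substrate addition; compound: single dose, 5.6 µM; times: 25 °C, 15 min preincubation, 25 min reaction; signal: Epi-absorbance via hydrolysed-nitrocefin quenching of white-plate fluorescence, 480/530 nm, EDTA stop; benchmarks: DMSO with and without IMP-1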
As for `C[N+]12CN3CN(CN(C3)C1)C2`, the inhibition was 5.56% (active).

For the molecule `CCCCn1c(=O)c(C(=O)Nc2ccccc2Cl)c(O)c2ccccc21`, the inhibition is -1.42% (inactive).

`Clc1ccc2nc3c(c(-c4ccccc4)c2c1)CNCC3`: the inhibition was -2.18% (inactive).

In the case of `O=C(O)c1ccccc1NC(=O)C1C2CCC(O2)C1C(=O)O` (stereo not given), the inhibition was -2.48% (inactive).

Regarding `COc1cc2nc(N3CCN(C(=O)[C@@H]4CCCO4)CC3)nc(N)c2cc1OC`, the inhibition is -4.21% (inactive).

As for `CC1(C)C(c2ccccc2)=NC(c2cccnc2)=[N+]1[O-]`, the inhibition is -4.75% (inactive).

As to `CCN1C(=O)C(=Cc2c(C)n(CC(=O)NCC3CCCO3)c3ccccc23)C(=O)N(CC)C1=S` (stereo not given), the inhibition was 20% (active).

Consider `Cc1ccc(C)c(NC2=NCCCS2)c1`, for which the inhibition is -1.87% (inactive).

On to `Cc1cccc(OP(=O)(Oc2cccc(C)c2)OC(c2ccccc2)C(F)(F)F)c1` (stereo not given), for which the inhibition is -4.97% (inactive).

As to `CCOC(=O)C1SC2(C(F)(F)C(F)F)CC1(O)c1c(c(OC)c3occc3c1OC)O2` (stereo not given), the inhibition was -3.5% (inactive).
